Experimental data taken from ChEMBL document CHEMBL1154428, “Cloning, nucleotide sequencing, and analysis of the AcrAB-TolC efflux pump of Enterobacter cloacae and determination of its involvement in antibiotic resistance in a clinical isolate” (2007).
≈ marks a conversion by molar mass, not a printed value.

How the values were obtained:
Enterobacter cloacae [1] = assay: Antibacterial activity against drug-resistant Enterobacter cloacae EcDC64 isolate expressing AcrAB-TolC efflux pump by Etest; format: functional
Enterobacter cloacae [2] = assay: Antibacterial activity against drug-resistant Enterobacter cloacae EcDC64 isolate expressing AcrAB-TolC efflux pump in presence of 20 ug/ml efflux pump inhibitor Phe-Arg-beta-naphthylamide by Etest
Enterobacter cloacae [3] = assay: Antibacterial activity against drug-resistant AcrAB-TolC efflux pump deficient Enterobacter cloacae EcdeltaacrA isolate by Etest; format: functional
Enterobacter cloacae [4] = assay: Antibacterial activity against drug-resistant AcrAB-TolC efflux pump deficient Enterobacter cloacae EcdeltaacrA isolate in presence of 20 ug/ml efflux pump inhibitor Phe-Arg-beta-naphthylamide by Etest; format: functional
Enterobacter cloacae [5] = assay: Antibacterial activity against drug-resistant AcrAB-TolC efflux pump deficient Enterobacter cloacae EcdeltaacrA isolate expressing pAP2 plasmid containing Enterobacter cloacae acrA gene by Etest; format: functional
Enterobacter cloacae [6] = assay: Antibacterial activity against drug-resistant AcrAB-TolC efflux pump deficient Enterobacter cloacae EcdeltaacrA isolate expressing pACYC184 plasmid by Etest; format: functional
Enterobacter cloacae [7] = assay: Antibacterial activity against drug-resistant AcrAB-TolC efflux pump deficient Enterobacter cloacae EcdeltaacrA isolate expressing pAP3 plasmid containing Enterobacter aerogenes acrR gene by Etest; format: functional
Enterobacter cloacae [8] = assay: Antibacterial activity against drug-resistant AcrAB-TolC efflux pump deficient Enterobacter cloacae EcdeltaacrA isolate expressing pBGS18 plasmid by Etest; format: functional
Enterobacter cloacae [9] = assay: Antibacterial activity against drug-resistant Enterobacter cloacae EcDC64 isolate expressing AcrAB-TolC efflux pump by standard disk diffusion method; format: functional
Summary of the method: (§1)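 Standard disk diffusion on Mueller-Hinton agar with telithromycin, fusidic acid, novobiocin, nalidixic acid, rifampin and norfloxacin disks. The read-out is the inhibition zone diameter in mm. The acrA-deleted strain was complemented with acrA on pAP-2, and pACYC184 served as the empty vector.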

Enterobacter cloacae [10] = assay: Antibacterial activity against drug-resistant Enterobacter cloacae EcDC64 isolate expressing AcrAB-TolC efflux pump in presence of 20 ug/ml efflux pump inhibitor Phe-Arg-beta-naphthylamide by standard disk diffusion method; format: functional; summary of the method: as §1
Enterobacter cloacae [11] = assay: Antibacterial activity against drug-resistant AcrAB-TolC efflux pump deficient Enterobacter cloacae EcdeltaacrA isolate by standard disk diffusion method; format: functional; summary of the method: as §1
Enterobacter cloacae [12] = assay: Antibacterial activity against drug-resistant AcrAB-TolC efflux pump deficient Enterobacter cloacae EcdeltaacrA isolate in presence of 20 ug/ml efflux pump inhibitor Phe-Arg-beta-naphthylamide by standard disk diffusion method; format: functional; summary of the method: as §1
Enterobacter cloacae [13] = assay: Antibacterial activity against drug-resistant AcrAB-TolC efflux pump deficient Enterobacter cloacae EcdeltaacrA isolate expressing pAP2 plasmid containing Enterobacter cloacae acrA gene by standard disk diffusion method; format: functional; summary of the method: as §1
Enterobacter cloacae [14] = assay: Antibacterial activity against drug-resistant AcrAB-TolC efflux pump deficient Enterobacter cloacae EcdeltaacrA isolate expressing pACYC184 plasmid by standard disk diffusion method; format: functional; summary of the method: as §1
Enterobacter cloacae [15] = assay: Antibacterial activity against drug-resistant Enterobacter cloacae EcDC64 isolate expressing pBGS18 plasmid by standard disk diffusion method
Enterobacter cloacae [16] = assay: Antibacterial activity against drug-resistant Enterobacter cloacae EcDC64 isolate expressing pAP3 plasmid containing Enterobacter aerogenes acrR gene by standard disk diffusion method

| Compound | MIC (Enterobacter cloacae [1]) [µg/mL] | MIC (Enterobacter cloacae [2]) [µg/mL] | MIC (Enterobacter cloacae [3]) [µg/mL] | MIC (Enterobacter cloacae [4]) [µg/mL] | MIC (Enterobacter cloacae [5]) [µg/mL] | MIC (Enterobacter cloacae [6]) [µg/mL] | MIC (Enterobacter cloacae [7]) [µg/mL] | MIC (Enterobacter cloacae [8]) [µg/mL] | inhibition zone (IZ) (Enterobacter cloacae [9]) [mm] | inhibition zone (IZ) (Enterobacter cloacae [10]) [mm] | inhibition zone (IZ) (Enterobacter cloacae [11]) [mm] | inhibition zone (IZ) (Enterobacter cloacae [12]) [mm] | inhibition zone (IZ) (Enterobacter cloacae [13]) [mm] | inhibition zone (IZ) (Enterobacter cloacae [14]) [mm] | inhibition zone (IZ) (Enterobacter cloacae [15]) [mm] | inhibition zone (IZ) (Enterobacter cloacae [16]) [mm] |
| --- | --- | --- | --- | --- | --- | --- | --- | --- | --- | --- | --- | --- | --- | --- | --- | --- |
| CO[C@@]1(NC(=O)Cc2cccs2)C(=O)N2C(C(=O)O)=C(COC(N)=O)CS[C@@H]21 [CEFOXITIN] | > 256 | > 256 | > 256 | > 256 | > 256 | > 256 | > 256 | > 256 | – | – | – | – | – | – | – | – |
| CC[C@H]1OC(=O)[C@H](C)[C@@H](O[C@H]2C[C@@](C)(OC)[C@@H](O)[C@H](C)O2)[C@H](C)[C@@H](O[C@@H]2O[C@H](C)C[C@H](N(C)C)[C@H]2O)[C@](C)(O)C[C@@H](C)C(=O)[C@H](C)[C@@H](O)[C@]1(C)O [ERYTHROMYCIN] | > 256 | 1 | 12 (≈ 16.4 µM) | 0.094 | 128 (≈ 174 µM) | 16 (≈ 21.8 µM) | 48 (≈ 65.4 µM) | > 256 | – | – | – | – | – | – | – | – |
| CN(C)[C@@H]1C(O)=C(C(N)=O)C(=O)[C@@]2(O)C(O)=C3C(=O)c4c(O)cccc4[C@@](C)(O)[C@H]3C[C@@H]12 [TETRACYCLINE] | > 256 | 64 | 64 (≈ 144 µM) | 1.5 | > 256 | 64 (≈ 144 µM) | 192 (≈ 432 µM) | > 256 | – | – | – | – | – | – | – | – |
| CN(C)c1cc(NC(=O)CNC(C)(C)C)c(O)c2c1C[C@H]1C[C@H]3[C@H](N(C)C)C(O)=C(C(N)=O)C(=O)[C@@]3(O)C(O)=C1C2=O [TIGECYCLINE] | 0.75 (≈ 1.28 µM) | 0.125 | 0.125 (≈ 0.213 µM) | 0.064 | 0.75 (≈ 1.28 µM) | 0.5 (≈ 0.854 µM) | 0.19 (≈ 0.324 µM) | 0.38 (≈ 0.649 µM) | – | – | – | – | – | – | – | – |
| NCC[C@H](O)C(=O)N[C@@H]1C[C@H](N)[C@@H](O[C@H]2O[C@H](CN)[C@@H](O)[C@H](O)[C@H]2O)[C@H](O)[C@H]1O[C@H]1O[C@H](CO)[C@@H](O)[C@H](N)[C@H]1O [AMIKACIN] | 2 (≈ 3.42 µM) | 1.5 | 0.5 (≈ 0.854 µM) | 0.125 | 2 (≈ 3.42 µM) | 0.5 (≈ 0.854 µM) | 1 (≈ 1.71 µM) | 2 (≈ 3.42 µM) | – | – | – | – | – | – | – | – |
| O=C(N[C@H](CO)[C@H](O)c1ccc([N+](=O)[O-])cc1)C(Cl)Cl [CHLORAMPHENICOL] | 8 (≈ 24.8 µM) | 0.25 | 0.5 (≈ 1.55 µM) | 0.047 | > 256 | > 256 | 1 (≈ 3.09 µM) | 8 (≈ 24.8 µM) | – | – | – | – | – | – | – | – |
| NC[C@H]1O[C@H](O[C@H]2[C@H](O)[C@@H](O[C@H]3O[C@H](CO)[C@@H](O)[C@H](N)[C@H]3O)[C@H](N)C[C@@H]2N)[C@H](N)C[C@@H]1O [TOBRAMYCIN] | 1.5 (≈ 3.21 µM) | 0.5 | 0.125 (≈ 0.267 µM) | 0.047 | 1.5 (≈ 3.21 µM) | 0.25 (≈ 0.535 µM) | 0.38 (≈ 0.813 µM) | 1 (≈ 2.14 µM) | – | – | – | – | – | – | – | – |
| CCn1cc(C(=O)O)c(=O)c2ccc(C)nc21 [NALIDIXIC ACID] | – | – | – | – | – | – | – | – | 24 | 27 | 33 | 40 | 12 | 30 | 21 | 29 |
| CC[C@H]1OC(=O)[C@H](C)C(=O)[C@H](C)[C@@H](O[C@@H]2O[C@H](C)C[C@H](N(C)C)[C@H]2O)[C@](C)(OC)C[C@@H](C)C(=O)[C@H](C)[C@H]2N(CCCCn3cnc(-c4cccnc4)c3)C(=O)O[C@]12C [TELITHROMYCIN] | – | – | – | – | – | – | – | – | 9 | 32 | 19 | 34 | 13 | 18 | 10 | 12 |
| CCN1CCN(C(=O)N[C@@H](C(=O)N[C@@H]2C(=O)N3[C@@H]2SC(C)(C)[C@@H]3C(=O)O)c2ccccc2)C(=O)C1=O [PIPERACILLIN] | > 256 | 192 | 192 (≈ 371 µM) | 6 | > 256 | > 256 | 96 (≈ 185 µM) | > 256 | – | – | – | – | – | – | – | – |
| CO/N=C(\C(=O)N[C@@H]1C(=O)N2C(C(=O)O)=C(COC(C)=O)CS[C@H]12)c1csc(N)n1 [CEFOTAXIME] | > 256 | > 256 | > 256 | 8 | > 256 | > 256 | > 256 | > 256 | – | – | – | – | – | – | – | – |
| CC(C)(O/N=C(\C(=O)N[C@@H]1C(=O)N2C(C(=O)[O-])=C(C[n+]3ccccc3)CS[C@H]12)c1csc(N)n1)C(=O)O [CEFTAZIDIME] | > 256 | > 256 | > 256 | 16 | > 256 | > 256 | > 256 | > 256 | – | – | – | – | – | – | – | – |
| Cc1onc(-c2ccccc2)c1C(=O)N[C@@H]1C(=O)N2[C@@H]1SC(C)(C)[C@@H]2C(=O)O [OXACILLIN] | > 256 | 48 | 96 (≈ 239 µM) | 4 | > 256 | > 256 | > 256 | > 256 | – | – | – | – | – | – | – | – |
| CCC[C@@H]1C[C@@H](C(=O)N[C@@H]([C@H]2O[C@H](SC)[C@H](O)[C@@H](O)[C@H]2O)[C@H](C)Cl)N(C)C1 [CLINDAMYCIN] | > 256 | 6 | 2 (≈ 4.71 µM) | 1 | > 256 | 4 (≈ 9.41 µM) | 32 (≈ 75.3 µM) | > 256 | – | – | – | – | – | – | – | – |
| CC(=O)NC[C@H]1CN(c2ccc(N3CCOCC3)c(F)c2)C(=O)O1 [LINEZOLID] | > 256 | 4 | 8 (≈ 23.7 µM) | 0.5 | > 256 | 4 (≈ 11.9 µM) | > 256 | > 256 | – | – | – | – | – | – | – | – |
| CO[C@@H]1[C@@H](OC(N)=O)[C@@H](O)[C@H](Oc2ccc3c(O)c(NC(=O)c4ccc(O)c(CC=C(C)C)c4)c(=O)oc3c2C)OC1(C)C [NOVOBIOCIN] | – | – | – | – | – | – | – | – | 0 | 20 | 16 | 22 | 0 | 14 | 0 | 0 |
| CC(=O)O[C@H]1C[C@@]2(C)[C@@H](C[C@@H](O)[C@H]3[C@@]4(C)CC[C@@H](O)[C@@H](C)[C@@H]4CC[C@@]32C)/C1=C(\CCC=C(C)C)C(=O)O [FUSIDIC ACID] | – | – | – | – | – | – | – | – | 0 | >40 | 0 | 26 | 0 | 0 | 0 | 0 |
| CC(=O)OCC1=C(C(=O)O)N2C(=O)[C@@H](NC(=O)Cc3cccs3)[C@H]2SC1 [CEPHALOTHIN] | > 256 | > 256 | > 256 | > 256 | > 256 | > 256 | > 256 | > 256 | – | – | – | – | – | – | – | – |
| CCn1cc(C(=O)O)c(=O)c2cc(F)c(N3CCNCC3)cc21 [NORFLOXACIN] | – | – | – | – | – | – | – | – | 26 | 40 | 40 | 42 | 24 | 38 | 27 | 35 |
| CO/N=C(\C(=O)N[C@@H]1C(=O)N2C(C(=O)O)=C(COC(N)=O)CS[C@H]12)c1ccco1 [CEFUROXIME] | > 256 | > 256 | > 256 | 48 | > 256 | > 256 | > 256 | > 256 | – | – | – | – | – | – | – | – |
| CO[C@H]1/C=C/O[C@@]2(C)Oc3c(C)c(O)c4c(O)c(c(/C=N/N5CCN(C)CC5)c(O)c4c3C2=O)NC(=O)/C(C)=C\C=C\[C@H](C)[C@H](O)[C@@H](C)[C@@H](O)[C@@H](C)[C@H](OC(C)=O)[C@@H]1C [RIFAMPIN] | – | – | – | – | – | – | – | – | 0 | 26 | 13 | 28 | 0 | 8 | 10 | 10 |
